Source: ChEMBL document CHEMBL1177716, “Kinesin spindle protein (KSP) inhibitors with 2,3-fused indole scaffolds” (J Med Chem, 2010)
Activity calls are given as the source filed them. No cut-off for these calls is given here.

Columns and labels:
Sus scrofa [1] = organism: Sus scrofa; experiment: Inhibition of pig brain topoisomerase 1-mediated supercoiled DNA relaxation after 20 mins by agarose gel electrophoresis analysis
How it was run: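 Supercoiled DNA was incubated with topo I, with or without test compound. Gel lanes included supercoiled DNA alone, DNA plus enzyme without compound, and DNA plus enzyme with camptothecin as the reference inhibitor.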

[2] = target: Centromere-associated protein E (Homo sapiens) (UniProt Q02224); experiment: Inhibition of CENP-E ATPase activity at 20 uM
Chain of Centromere-associated protein E (Homo sapiens) (Q02224 whole entry): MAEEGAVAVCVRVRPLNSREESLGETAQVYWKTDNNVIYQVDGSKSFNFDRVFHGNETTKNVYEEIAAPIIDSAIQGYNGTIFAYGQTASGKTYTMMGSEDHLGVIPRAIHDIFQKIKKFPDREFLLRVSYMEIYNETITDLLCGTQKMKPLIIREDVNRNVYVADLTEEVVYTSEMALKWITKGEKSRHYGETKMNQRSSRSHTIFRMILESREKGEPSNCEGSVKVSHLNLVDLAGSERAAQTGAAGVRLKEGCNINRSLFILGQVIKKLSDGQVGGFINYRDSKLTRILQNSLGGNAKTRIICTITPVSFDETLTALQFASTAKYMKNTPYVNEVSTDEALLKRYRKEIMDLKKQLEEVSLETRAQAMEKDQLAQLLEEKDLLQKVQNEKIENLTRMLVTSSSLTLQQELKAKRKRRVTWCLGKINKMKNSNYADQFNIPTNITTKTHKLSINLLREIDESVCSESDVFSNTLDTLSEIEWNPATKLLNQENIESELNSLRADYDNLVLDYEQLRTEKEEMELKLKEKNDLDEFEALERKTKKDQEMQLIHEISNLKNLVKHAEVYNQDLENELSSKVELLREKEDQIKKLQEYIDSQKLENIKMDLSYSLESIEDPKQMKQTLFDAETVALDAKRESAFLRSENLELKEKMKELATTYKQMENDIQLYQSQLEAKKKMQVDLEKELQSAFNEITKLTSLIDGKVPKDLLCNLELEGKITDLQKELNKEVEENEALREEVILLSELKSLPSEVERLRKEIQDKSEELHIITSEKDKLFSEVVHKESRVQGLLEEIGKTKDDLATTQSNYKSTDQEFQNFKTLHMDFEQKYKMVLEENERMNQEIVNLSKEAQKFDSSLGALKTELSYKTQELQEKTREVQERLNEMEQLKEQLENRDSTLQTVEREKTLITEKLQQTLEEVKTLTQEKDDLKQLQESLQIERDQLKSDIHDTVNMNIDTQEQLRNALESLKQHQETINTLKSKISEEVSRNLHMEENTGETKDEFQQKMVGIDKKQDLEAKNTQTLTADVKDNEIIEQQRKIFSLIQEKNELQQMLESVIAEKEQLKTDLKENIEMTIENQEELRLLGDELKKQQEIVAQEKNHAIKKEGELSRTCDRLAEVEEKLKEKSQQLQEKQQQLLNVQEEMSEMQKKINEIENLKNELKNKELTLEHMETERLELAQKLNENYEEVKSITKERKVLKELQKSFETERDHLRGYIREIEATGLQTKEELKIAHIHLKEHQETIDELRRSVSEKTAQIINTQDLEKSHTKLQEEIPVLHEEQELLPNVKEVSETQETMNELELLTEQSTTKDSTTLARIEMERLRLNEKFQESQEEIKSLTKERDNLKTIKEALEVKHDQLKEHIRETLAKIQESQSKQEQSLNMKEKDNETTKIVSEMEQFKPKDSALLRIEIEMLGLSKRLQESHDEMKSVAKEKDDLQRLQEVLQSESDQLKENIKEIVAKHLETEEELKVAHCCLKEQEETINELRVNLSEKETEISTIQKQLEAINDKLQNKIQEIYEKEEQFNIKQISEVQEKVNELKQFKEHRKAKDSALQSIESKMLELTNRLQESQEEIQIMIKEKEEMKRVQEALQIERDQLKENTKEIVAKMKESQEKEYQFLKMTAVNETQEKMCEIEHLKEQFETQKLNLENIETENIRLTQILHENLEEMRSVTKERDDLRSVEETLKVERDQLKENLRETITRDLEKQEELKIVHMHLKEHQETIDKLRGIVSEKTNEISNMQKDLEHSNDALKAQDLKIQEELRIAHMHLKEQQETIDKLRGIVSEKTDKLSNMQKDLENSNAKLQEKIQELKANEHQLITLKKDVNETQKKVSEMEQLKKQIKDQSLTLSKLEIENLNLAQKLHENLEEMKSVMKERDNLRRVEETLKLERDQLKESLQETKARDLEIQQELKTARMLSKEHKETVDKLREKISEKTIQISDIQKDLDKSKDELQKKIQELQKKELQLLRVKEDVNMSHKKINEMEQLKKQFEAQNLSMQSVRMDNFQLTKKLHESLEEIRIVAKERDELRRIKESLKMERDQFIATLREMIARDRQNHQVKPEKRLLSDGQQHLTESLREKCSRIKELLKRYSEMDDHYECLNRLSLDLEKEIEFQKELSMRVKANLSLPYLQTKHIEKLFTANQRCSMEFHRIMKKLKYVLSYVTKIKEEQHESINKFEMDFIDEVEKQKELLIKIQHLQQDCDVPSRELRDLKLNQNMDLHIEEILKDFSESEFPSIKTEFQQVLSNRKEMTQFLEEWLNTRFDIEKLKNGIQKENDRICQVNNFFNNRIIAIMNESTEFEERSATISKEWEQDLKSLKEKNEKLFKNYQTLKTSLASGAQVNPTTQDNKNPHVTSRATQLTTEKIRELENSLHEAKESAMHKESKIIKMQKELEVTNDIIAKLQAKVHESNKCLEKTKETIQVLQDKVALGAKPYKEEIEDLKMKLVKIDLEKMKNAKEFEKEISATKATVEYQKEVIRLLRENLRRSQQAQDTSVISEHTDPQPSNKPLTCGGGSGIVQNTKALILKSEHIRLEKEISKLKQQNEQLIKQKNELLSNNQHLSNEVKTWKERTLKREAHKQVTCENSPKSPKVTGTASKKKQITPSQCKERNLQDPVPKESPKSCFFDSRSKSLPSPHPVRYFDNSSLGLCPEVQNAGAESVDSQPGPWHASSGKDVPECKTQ

Sus scrofa [3] = organism: Sus scrofa; experiment: Inhibition of pig brain topoisomerase 2-mediated supercoiled DNA relaxation after 20 mins by agarose gel electrophoresis analysis
How it was run: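 Supercoiled DNA was incubated with topo II, with or without test compound. Gel lanes included supercoiled DNA alone, DNA plus enzyme without compound, and DNA plus enzyme with AMSA as the reference inhibitor.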

[4] = target: T1, Kinesin-like protein KIF23 (Homo sapiens) (UniProt Q02241); experiment: Inhibition of MKLP-1 ATPase activity at 20 uM
T1 sequence (whole entry): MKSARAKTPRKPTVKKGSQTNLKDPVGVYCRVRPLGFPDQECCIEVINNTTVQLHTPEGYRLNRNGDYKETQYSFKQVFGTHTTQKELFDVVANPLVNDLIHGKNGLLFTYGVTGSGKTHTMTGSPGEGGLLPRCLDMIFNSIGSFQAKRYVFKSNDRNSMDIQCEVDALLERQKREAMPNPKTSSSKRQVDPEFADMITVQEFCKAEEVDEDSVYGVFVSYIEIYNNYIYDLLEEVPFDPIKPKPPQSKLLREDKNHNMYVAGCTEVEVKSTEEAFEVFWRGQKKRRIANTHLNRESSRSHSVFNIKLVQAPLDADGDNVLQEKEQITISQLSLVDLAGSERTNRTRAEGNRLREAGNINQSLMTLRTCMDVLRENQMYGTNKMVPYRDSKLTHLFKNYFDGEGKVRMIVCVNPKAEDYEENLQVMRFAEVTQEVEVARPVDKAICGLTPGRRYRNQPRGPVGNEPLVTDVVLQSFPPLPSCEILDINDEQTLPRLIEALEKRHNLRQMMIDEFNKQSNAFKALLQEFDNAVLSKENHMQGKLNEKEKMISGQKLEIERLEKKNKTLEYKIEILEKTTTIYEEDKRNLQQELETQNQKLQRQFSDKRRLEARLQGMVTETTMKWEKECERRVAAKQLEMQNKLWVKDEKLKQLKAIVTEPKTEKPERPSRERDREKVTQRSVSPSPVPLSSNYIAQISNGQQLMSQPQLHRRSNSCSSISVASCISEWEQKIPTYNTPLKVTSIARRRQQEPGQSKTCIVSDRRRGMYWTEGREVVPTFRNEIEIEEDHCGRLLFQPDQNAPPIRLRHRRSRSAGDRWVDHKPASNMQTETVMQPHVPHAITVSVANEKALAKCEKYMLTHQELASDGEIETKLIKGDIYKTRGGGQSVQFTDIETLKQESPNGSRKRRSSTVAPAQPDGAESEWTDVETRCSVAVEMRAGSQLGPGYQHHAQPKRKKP

HeLa = experiment: Cell cycle arrest in human HeLa cells assessed as accumulation at M phase at 36 uM after 20 hrs by DAPI staining relative to taxol; assay type: functional; details: in the assay text read “at 32 uM” for “at 36 uM”
How it was run: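 HeLa cells were exposed to compound for 20 h and scored for M-phase arrest. Mitotic index was expressed as a percentage of the induction given by 0.1 μM taxol.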

| SMILES | inhibition (Sus scrofa [1]) | inhibition [2] | inhibition (Sus scrofa [3]) | inhibition [4] | Activity (HeLa) [%] |
| --- | --- | --- | --- | --- | --- |
| FC(F)(F)c1ccc2c(c1)[nH]c1ccccc12 | inactive | inactive | inactive | inactive |  |
| FC(F)(F)c1ccc2[nH]c3ccccc3c2c1 | inactive | inactive | inactive | inactive | 57 |
| CC(C)(C)c1ccc2c(c1)[nH]c1ccccc12 | inactive | inactive | inactive | inactive | 37 |
